High-throughput results from PubChem BioAssay.
This is a sample that favours compounds with a hit; in the whole collection about 0.79% have one here.
bIAP inh – intestinal alkaline phosphatase (bovine) inhibition. 190,000 tested, under 10 active. purified bovine IAP, CDP-star luminescence, 30 min. inhibition, % at 20 µM;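 active = over 50% inhibition of intestinal alkaline phosphatase at 20 µM in the single-dose screen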
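System: Purified bovine intestinal alkaline phosphatase (IAP) enzyme | Input: IAP diluted 1/65,000,000 in the well | Also added: CDP-star chemiluminescent phosphatase substrate, 30 µM final | Dosing: 20 µM single dose | Times: Enzyme reaction for 30 min at room temperature | Detection: Luminescence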
hIAP activ – human IAP activation. purified human IAP, CDP-Star luminescence, 30 min; hits give high values; 1 = vehicle-only enzyme, 0 = enzyme-free background. activation factor at 10 µM. 0.16% of 330,000 active;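 active = activation factor of the enzyme at least 2-fold when tested at 20 µM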
Target sequence (P09923 whole entry, looked up): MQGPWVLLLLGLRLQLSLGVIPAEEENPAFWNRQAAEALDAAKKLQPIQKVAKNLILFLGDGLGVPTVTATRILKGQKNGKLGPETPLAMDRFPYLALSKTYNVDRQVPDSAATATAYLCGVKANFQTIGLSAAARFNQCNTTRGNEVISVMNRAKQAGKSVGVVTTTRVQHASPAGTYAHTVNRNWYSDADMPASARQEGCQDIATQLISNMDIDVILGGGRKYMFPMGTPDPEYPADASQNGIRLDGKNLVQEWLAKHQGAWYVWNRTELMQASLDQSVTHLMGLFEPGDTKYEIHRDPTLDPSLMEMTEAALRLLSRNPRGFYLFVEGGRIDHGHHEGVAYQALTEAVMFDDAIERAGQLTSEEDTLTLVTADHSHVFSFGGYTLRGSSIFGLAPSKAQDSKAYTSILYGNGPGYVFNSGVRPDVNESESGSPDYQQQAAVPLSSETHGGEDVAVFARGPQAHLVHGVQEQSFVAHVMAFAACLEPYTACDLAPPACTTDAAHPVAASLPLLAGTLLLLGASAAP
hIAP block – blocks human intestinal alkaline phosphatase | P09923 | purified IAP, CDP-Star luminescence, 30 min | inhibition, % at 10 µM | 0.12% of 330,000 active;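 active = inhibition reaching a set limit with compound at 10 µM in the primary screen, cut at about 35% in these data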;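 note: plate controls were DMSO wells with enzyme for no effect and no-enzyme buffer wells for full effect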
bIAP act – increases bovine intestinal alkaline phosphatase activity. purified bovine IAP, CDP-star luminescence, 30 min; hits give high values; fold of DMSO-control signal, blank-subtracted. activation factor at 20 µM. 0.17% of 200,000 active;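 active = activation factor of 2 or more at 20 µM, a signal rise over negative controls twice the positive control's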
mIAP inh – mouse IAP inhibition; purified mouse IAP, CDP-Star luminescence, 30 min; inhibition, % at 10 µM; 0.2% of 330,000 active; AID 2806;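 active = inhibition of at least 40% at 10 µM in the primary screen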;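 note: plate controls were DMSO with enzyme for no effect and no enzyme wells for full effect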
mIAP activ – mouse IAP activation; muIAP, CDP-Star luminescence, 30 min; hits give high values; 1 = vehicle-only enzyme signal, 0 = enzyme-free wells; activation factor at 10 µM; 0.24% of 330,000 active;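 active = activation factor of at least 2 at 20 µM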
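Assay system: mouse IAP enzyme / Compound: DMSO-dissolved test compounds / Timing: 30 min, room temperature / Measured by: luminescence from enzymatic CDP-Star hydrolysis / Control set: DMSO-only wells, enzyme-free buffer wells as negative control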
mIAP inh confirm – mouse IAP inhibition confirmation | AID 434971 | shares compounds with mIAP inh | 4.7% of 11,000 active | inhibition, % at 10 µM | purified mouse IAP, CDP-Star luminescence, 30 min;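 active = inhibition of at least 40% at 10 µM in either of the two replicates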;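 note: plate controls were DMSO wells with enzyme for no effect and buffer wells lacking enzyme for full effect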
* hit, by the source's call.

CN(CC(=O)Nc1ccc(Cl)c(C(F)(F)F)c1)C(=O)CCN1C(=O)C2CC=CCC2C1=O (stereo unspecified) was read as hIAP activ 0.94, hIAP block 6, mIAP inh 5 and mIAP activ 0.95.
For O=C(NCC1CC1)C1(C(F)(F)F)CC(CCCO)CCCO1 (stereo unspecified) the results were hIAP activ 1, hIAP block -3, mIAP inh 4 and mIAP activ 0.96.
Screening CCOc1cc(C(=O)NC(C)CCc2ccccc2)cc(OCC)c1OCC (stereo unspecified) returned hIAP activ 1.2, hIAP block -16, mIAP inh -13 and mIAP activ 1.1.
Cc1ccc(C(=O)Cn2c(=N)n(N)c3ccccc32)cc1 was read as hIAP activ 1.1, hIAP block -11, mIAP inh 7 and mIAP activ 0.93.
For CCc1ccc(NC(=O)Nc2ccc3c(c2)N(C)C(=O)CS3)cc1 the results were bIAP inh 13, hIAP activ 1.6, hIAP block -60, bIAP act 0.9, mIAP inh -187, mIAP activ 2.9* and mIAP inh confirm -114.
Screening O=C(CSc1nc2ccccc2c(=O)[nH]1)c1ccc(O)c(O)c1 returned hIAP activ 0.93, hIAP block 7, bIAP act 0.1, mIAP inh 62*, mIAP activ 0.38 and mIAP inh confirm 72*.
`O=C(CN1C(=O)/C(=C\c2ccco2)SC1=S)Nc1ccc(O)cc1C(=O)O` gave hIAP activ 1.1, hIAP block -10, mIAP inh 70*, mIAP activ 0.3 and mIAP inh confirm 81*.
`N=C1/C(=C\c2ccc(SCc3ccco3)o2)C(=O)N=C2SC=NN12` gave bIAP inh 6, hIAP activ 1, hIAP block -2, bIAP act 0.9, mIAP inh 69*, mIAP activ 0.31 and mIAP inh confirm 76*.
For Cc1nc(NC(=O)c2ccccc2)sc1-c1csc(NCc2ccco2)n1 the results were bIAP inh 10, hIAP activ 0.74, hIAP block 26, bIAP act 0.9, mIAP inh 44*, mIAP activ 0.56 and mIAP inh confirm 56*.
CCOc1ccc(OCCOCCNCCOC)cc1 was read as bIAP inh 6, hIAP activ 1.1, hIAP block -14, bIAP act 0.9, mIAP inh -5 and mIAP activ 1.1.
O=C(Nc1nc(-c2ccco2)c(-c2ccco2)s1)c1c(F)cccc1Cl was read as hIAP activ 0.84, hIAP block 16, mIAP inh 70*, mIAP activ 0.3 and mIAP inh confirm 72*.
Screening O=C(O)/C=C\c1cc2c(cc1[N+](=O)[O-])OCO2 returned hIAP activ 1.2, hIAP block -16, mIAP inh 42*, mIAP activ 0.58 and mIAP inh confirm 45*.
CN(C)c1nc(NC(C)(C)C)nc(SCC(=O)Nc2ccccc2)n1 was read as bIAP inh -7, hIAP activ 0.95, hIAP block 5, bIAP act 1.1, mIAP inh -16 and mIAP activ 1.2.
CC(C)CN(C(=O)c1ccc(Br)o1)C1CCS(=O)(=O)C1 (stereo unspecified) was read as hIAP activ 1, hIAP block -4, mIAP inh -8 and mIAP activ 1.1.
`C[C@H]1CN([C@@H](C)CO)C(=O)c2cc(NC(=O)Nc3cccc4ccccc34)ccc2O[C@@H]1CN(C)Cc1ccc(-c2ccccc2)cc1` gave hIAP activ 1, hIAP block -4, mIAP inh -288, mIAP activ 3.9* and mIAP inh confirm -114.
OC[C@@H]1[C@@H](c2ccc(Cl)cc2)C(c2cccc(Cl)c2)=NN1c1ccccc1 was read as mIAP inh -133, mIAP activ 2.3* and mIAP inh confirm -120.
Screening C[C@H](CO)N1C[C@H](C)[C@@H](CN(C)S(=O)(=O)c2ccc(F)cc2)Oc2ccc(NC(=O)Nc3ccc(C(F)(F)F)cc3)cc2C1=O returned hIAP activ 0.93, hIAP block 7, mIAP inh -33 and mIAP activ 1.3.
For CSc1cccc(NC(=O)Nc2ccccc2)c1 the results were bIAP inh 26, hIAP activ 1.1, hIAP block -6, bIAP act 0.7, mIAP inh -177, mIAP activ 2.8* and mIAP inh confirm -110.
Screening O=C(Nc1cccc(Cl)c1)NC1CCCCC1 returned bIAP inh 6, hIAP activ 1.1, hIAP block -9, bIAP act 0.9, mIAP inh -93 and mIAP activ 1.9.
Screening CCc1nn(C(CC)C(=O)NCCc2ccc(OC)cc2OC)c(=O)c2cc3occc3n12 (stereo unspecified) returned hIAP activ 1.2, hIAP block -21, mIAP inh -7 and mIAP activ 1.1.
Cc1cc(C)cc(NC(=O)Cn2c(-c3ccccc3Cl)nc3ccccc32)c1 was read as bIAP inh -13, hIAP activ 1.1, hIAP block -10, bIAP act 1.1, mIAP inh -179, mIAP activ 2.8* and mIAP inh confirm -148.
`O=C1CCc2cc(S(=O)(=O)Nc3cccc(F)c3)cc3c2N1CC3` gave hIAP activ 0.86, hIAP block 14, mIAP inh 3 and mIAP activ 0.97.
N#CC(C#N)=C(N)/C(C#N)=C/c1cc(O)c(O)c(O)c1 was read as hIAP activ 0.97, hIAP block 3, mIAP inh 70*, mIAP activ 0.29 and mIAP inh confirm 66*.
`CCCCOc1ccc(C(=O)NCC(=O)NC2CCC(C)CC2)cc1` (stereo unspecified) gave hIAP activ 1, hIAP block -4, mIAP inh -2 and mIAP activ 1.
Nc1nnc(-c2ccco2)s1 was read as bIAP inh -6, hIAP activ 0.8, hIAP block 20, bIAP act 1.1, mIAP inh 60*, mIAP activ 0.4 and mIAP inh confirm 66*.
For NS(=O)(=O)c1cc(C(=O)N=Nc2c(O)[nH]c3ccccc23)ccc1Cl the results were hIAP activ 0.86, hIAP block 14, mIAP inh 46*, mIAP activ 0.54 and mIAP inh confirm 48*.
O=C(O)C1Nc2c(O)cc(Cl)c([N+](=O)[O-])c2C2C=CCC12 (stereo unspecified) was read as bIAP inh 17, hIAP activ 1.1, hIAP block -10, bIAP act 0.8, mIAP inh 75*, mIAP activ 0.25 and mIAP inh confirm 79*.
`O=C(Nc1ccc(-n2ccc(C(F)(F)F)n2)cc1)Nc1cccc(Cl)c1` gave hIAP activ 1, hIAP block -2, mIAP inh -178, mIAP activ 2.8* and mIAP inh confirm -92.
